Experimental data: ChEMBL document CHEMBL1151737, “Development and preclinical studies of broad-spectrum anti-HIV agent (3'R,4'R)-3-cyanomethyl-4-methyl-3',4'-di-O-(S)-camphanoyl-(+)-cis-khellactone (3-cyanomethyl-4-methyl-DCK)” (J Med Chem, 2008)

How the values were obtained:
[1] = Volume of distribution in Sprague-Dawley rat at 2 mg/kg, iv; assay type: ADME, organism-based; design: dose 2 mg/kg, route intravenous; settings: in vivo
Procedure, shortened: (§1)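 Male Sprague-Dawley rats (180–200 g), n = 3, given 2 mg/kg i.v. or 20 mg/kg i.g. in 10% PEG400. Blood taken at 0–720 min, plasma stored at −20 °C. Plasma extracted by acetonitrile protein precipitation and analysed by LC-MS/MS against 5–5000 ng/mL standards. Non-compartmental analysis; F = dose-normalized oral AUC(0–t)/i.v. AUC(0–t). Mean ± SD.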

[2] = test system: Human immunodeficiency virus 1; experiment: Antiviral activity against multidrug-resistant HIV1 with reverse transcriptase 41L, 74V, 184V, 210W, 215Y, ins SS, 98G mutation infected in human MT2 cells assessed as inhibition of p24 antigen production after 4 days by ELISA; assay type: functional, organism-based; settings: Human immunodeficiency virus 1, MT2, 96 h
Procedure, shortened: (§2)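 MT-2 cells (1 × 10⁴) infected with HIV-1 (100 TCID50) in RPMI 1640 + 10% FBS with graded compound concentrations overnight; supernatant then replaced with compound-free medium. Day 4 post-infection supernatant lysed with 5% Triton X-100; p24 quantified by sandwich ELISA (HIVIG capture, anti-p24 mAb, TMB, A450) against recombinant p24 standard. Triplicate; EC50 from % inhibition of p24.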

[3] = test system: H9; experiment: Cytotoxicity against human H9 cells; assay type: cell-based
[4] = test system: Human immunodeficiency virus 1; experiment: Antiviral activity against HIV1 3B infected in human H9 lymphocytes; assay type: functional, organism-based; settings: Human immunodeficiency virus 1, 3B
[5] = test system: Human immunodeficiency virus 1; experiment: Antiviral activity against HIV1 94UG103 isolate of subtype A with X4R5 tropism in human PBMC cells assessed as inhibition of p24 antigen production after 7 days by ELISA; settings: Human immunodeficiency virus 1, PBMC, 168 h
[6] = Selectivity index, ratio of CC50 for human MT2 cells to EC50 for HIV1 3B; assay type: toxicity, cell-based; settings: read-out: Ratio CC50/EC50
[7] = test system: Human immunodeficiency virus 1; experiment: Antiviral activity against wild type HIV1 3B in human MT2 cells assessed as inhibition of p24 antigen production after 4 days by ELISA; assay type: functional, organism-based; settings: Human immunodeficiency virus 1, 3B, MT2, 96 h
[8] = Half life in Sprague-Dawley rat at 2 mg/kg, iv; assay type: ADME, organism-based; design: dose 2 mg/kg, route intravenous; settings: in vivo; procedure, shortened: as §1
[9] = test system: Human immunodeficiency virus 1; experiment: Antiviral activity against HIV1 BAL 93MW959 isolate of subtype C with R5 tropism in human PBMC cells assessed as inhibition of p24 antigen production after 7 days by ELISA; settings: Human immunodeficiency virus 1, BAL, 168 h
[10] = test system: Rattus norvegicus; experiment: AUC (0 to t) in Sprague-Dawley rat at 2 mg/kg, iv; assay type: ADME, organism-based, Plasma; design: dose 2 mg/kg, route intravenous; settings: in vivo; procedure, shortened: as §1
[11] = test system: Human immunodeficiency virus 1; experiment: Antiviral activity against HIV1 BAL RU570 isolate of subtype G with R5 tropism in human PBMC cells assessed as inhibition of p24 antigen production after 4 days by ELISA; assay type: functional, organism-based; settings: Human immunodeficiency virus 1, BAL, 96 h
[12] = test system: Rattus norvegicus; experiment: Half life in Sprague-Dawley rat at 20 mg/kg, intragastric gavage; assay type: ADME, organism-based; design: dose 20 mg/kg, route intragastric; settings: in vivo, po; procedure, shortened: as §1
[13] = Therapeutic index, ratio of IC50 for human H9 cells to EC50 for HIV1 3B; assay type: cell-based; settings: read-out: Ratio IC50/EC50
[14] = test system: Human immunodeficiency virus 1; experiment: Antiviral activity against multidrug-resistant HIV1 with reverse transcriptase clone 7324-1 infected human MT2 cells assessed as inhibition of p24 antigen production after 4 days by ELISA; assay type: functional, organism-based; settings: Human immunodeficiency virus 1, MT2, 96 h; procedure, shortened: as §2
[15] = Ratio of EC50 for multidrug-resistant HIV1 with reverse transcriptase 41 L, 67N, 210W, 215Y, 184V, 103N mutation to EC50 for wild type HIV1 3B; assay type: functional
Procedure, shortened: (§3)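 Fold change: EC50 against each multi-RT-resistant strain divided by EC50 against wild-type HIV-1 IIIB, both measured by p24 ELISA in MT-2 cells (4-day infection, triplicate).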

[16] = Selectivity index, ratio of CC50 for human MT4 cells to EC50 for HIV1 Lai; assay type: toxicity, cell-based
Procedure, shortened: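 Ratio of XTT CC50 (4-day MT-4 exposure) to p24-ELISA EC50 against HIV-1 Lai in MT-4 cells.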

[17] = test system: Human immunodeficiency virus 1; experiment: Antiviral activity against HIV1 BAL BCF02 isolate of group O with R5 tropism in human PBMC cells assessed as inhibition of p24 antigen production after 4 days by ELISA; assay type: functional, organism-based; settings: Human immunodeficiency virus 1, BAL, 96 h
[18] = test system: Human immunodeficiency virus 1; experiment: Antiviral activity against HIV1 3B with X4 tropism infected human MT2 cells assessed as inhibition of p24 antigen production after 4 days by ELISA; assay type: functional, organism-based; settings: Human immunodeficiency virus 1, 3B, MT2, 96 h; procedure, shortened: as §2
[19] = Ratio of EC50 for multidrug-resistant HIV1 with reverse transcriptase 41L, 74V, 184V, 210W, 215Y, ins SS, 98G mutation to EC50 for wild type HIV1 3B; assay type: functional; procedure, shortened: as §3
[20] = test system: Human immunodeficiency virus 1; experiment: Antiviral activity against HIV1 92UG001 isolate of subtype D with X4R5 tropism in human PBMC cells assessed as inhibition of p24 antigen production after 4 days by ELISA; assay type: functional, organism-based; settings: Human immunodeficiency virus 1, PBMC, 96 h
[21] = test system: Rattus norvegicus; experiment: Bioavailability in Sprague-Dawley rat at 20 mg/kg, intragastric gavage; assay type: ADME, organism-based; settings: in vivo, po; procedure, shortened: as §1
[22] = test system: Rattus norvegicus; experiment: Volume of distribution in Sprague-Dawley rat at 20 mg/kg, intragastric gavage; assay type: ADME, organism-based; design: dose 20 mg/kg, route intragastric; settings: in vivo, po; procedure, shortened: as §1
[23] = test system: Human immunodeficiency virus 1; experiment: Antiviral activity against HIV1 BAL 93MW959 isolate of subtype C with R5 tropism in human PBMC cells assessed as inhibition of p24 antigen production after 4 days by ELISA; assay type: functional, organism-based; settings: Human immunodeficiency virus 1, BAL, 96 h
[24] = Clearance in Sprague-Dawley rat at 20 mg/kg, intragastric gavage; assay type: ADME, organism-based; design: dose 20 mg/kg, route intragastric; settings: in vivo, po; procedure, shortened: as §1
[25] = test system: MT2; experiment: Cytotoxicity against human MT2 cells after 4 days by XTT assay; assay type: cell-based; settings: mt2, 96 h
Procedure, shortened: (§4)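 Cells (5 × 10⁵/mL) incubated with graded compound at 37 °C for 4 days, then XTT (1 mg/mL) with 0.02 µM PMS added. A450 read after 4 h; CC50 by CalcuSyn. Triplicate.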

[26] = test system: Rattus norvegicus; experiment: AUC (0 to t) in Sprague-Dawley rat at 20 mg/kg, intragastric gavage; assay type: ADME, organism-based, Plasma; design: dose 20 mg/kg, route intragastric; settings: in vivo, po; procedure, shortened: as §1
[27] = test system: MT4; experiment: Cytotoxicity against human MT4 cells after 4 days by XTT assay; assay type: cell-based; settings: mt4, 96 h; procedure, shortened: as §4
[28] = test system: Human immunodeficiency virus 1; experiment: Antiviral activity against HIV1 BAL 92US657 isolate of subtype B with R5 tropism in human PBMC cells assessed as inhibition of p24 antigen production after 7 days by ELISA; settings: Human immunodeficiency virus 1, BAL, 168 h
[29] = Clearance in Sprague-Dawley rat at 2 mg/kg, iv; assay type: ADME, organism-based; design: dose 2 mg/kg, route intravenous; settings: in vivo; procedure, shortened: as §1
[30] = Ratio of EC50 for multidrug-resistant HIV1with reverse transcriptase clone 7324-1 to EC50 for wild type HIV1 3B; assay type: functional; procedure, shortened: as §3
[31] = test system: Human immunodeficiency virus 1; experiment: Antiviral activity against HIV Lai with X4 tropism infected human MT4 cells assessed as inhibition of p24 antigen production after 4 days by ELISA; assay type: functional, organism-based; settings: Human immunodeficiency virus 1, M:B_Lai, MT4, 96 h
Procedure, shortened: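 1 × 10⁴ MT-4 cells infected with HIV-1 Lai (100 TCID50) in RPMI 1640/10% FBS with graded compound overnight. Medium then replaced with compound-free medium. Supernatant lysed with Triton X-100 on day 4 and p24 measured by sandwich ELISA (A450) against recombinant p24 standard. Triplicate; EC50 by CalcuSyn.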

[32] = test system: Human immunodeficiency virus 1; experiment: Antiviral activity against multidrug-resistant HIV1 with reverse transcriptase 41L, 67N, 210W, 215Y, 184V, 103N mutation infected in human MT2 cells assessed as inhibition of p24 antigen production after 4 days by ELISA; assay type: functional, organism-based; settings: Human immunodeficiency virus 1, MT2, 96 h; procedure, shortened: as §2
[33] = test system: PBMC; experiment: Cytotoxicity against human PBMC after 4 days by XTT assay; assay type: cell-based; settings: 96 h
[34] = test system: Human immunodeficiency virus 1; experiment: Antiviral activity against HIV1 93BR020 isolate of subtype F with X4R5 tropism in human PBMC cells assessed as inhibition of p24 antigen production after 4 days by ELISA; assay type: functional, organism-based; settings: Human immunodeficiency virus 1, PBMC, 96 h

SMILES: Cc1c(CC#N)c(=O)oc2c3c(ccc12)OC(C)(C)[C@H](OC(=O)[C@@]12CC[C@](C)(C(=O)O1)C2(C)C)[C@@H]3OC(=O)[C@@]12CC[C@](C)(C(=O)O1)C2(C)C
- Vd [1]: 2.34 L/kg
- EC50 [2]: 0.43 µM
- IC50 [3]: > 37 µM
- EC50 [4]: 0.0024 µM
- EC50 [5]: 0.84 µM
- EC90 [5]: 1.63 µM
- selectivity ratio [6]: 86.1
- EC50 [7]: 0.2 µM
- half-life [8]: 1.62 h
- EC50 [9]: 0.87 µM
- AUC [10]: 195270.08 µg/L/min
- EC50 [11]: 3.27 µM
- EC90 [11]: 8.93 µM
- t1/2 [12]: 2.78 h
- selectivity ratio [13]: 15400
- EC50 [14]: 3.93 µM
- Ratio EC50 [15]: 8.96
- selectivity ratio [16]: > 66
- EC50 [17]: 9.92 µM
- EC90 [17]: 18.1 µM
- EC50 [18]: 0.47 µM
- Ratio EC50 [19]: 2.13
- EC50 [20]: 0.98 µM
- EC90 [20]: 5.23 µM
- F [21]: 17.8%
- Vd [22]: 8.19 L/kg
- EC90 [23]: 3.06 µM
- CL/F [24]: 58 mL/min/kg
- CC50 [25]: 40.8 µM
- AUC [26]: 348067.29 µg/L/min
- CC50 [27]: > 100 µM
- EC50 [28]: 5.09 µM
- EC90 [28]: 9.22 µM
- clearance [29]: 10 mL/min/kg
- Ratio EC50 [30]: 14.4
- EC50 [31]: 1.51 µM
- EC50 [32]: 1.81 µM
- CC50 [33]: > 150 µM
- EC50 [34]: 2.18 µM
- EC90 [34]: 3.76 µM

SMILES: Cc1ccnc2c1NC(=O)c1cccnc1N2C1CC1 [NEVIRAPINE]
- EC50 [2]: > 14.8 µM
- EC50 [14]: > 14.8 µM
- EC50 [32]: > 14.8 µM

SMILES: Cc1c(CO)c(=O)oc2c3c(ccc12)OC(C)(C)[C@H](OC(=O)C12CCC(C)(C(=O)O1)C2(C)C)[C@@H]3OC(=O)C12CCC(C)(C(=O)O1)C2(C)C (some centres not stated)
- selectivity ratio [13]: 6220

SMILES: Cc1cc(=O)oc2c3c(ccc12)OC(C)(C)[C@H](OC(=O)[C@@]12CC[C@](C)(C(=O)O1)C2(C)C)[C@@H]3OC(=O)[C@@]12CC[C@](C)(C(=O)O1)C2(C)C
- IC50 [3]: 23.6 µM
- EC50 [4]: 0.0015 µM
- selectivity ratio [13]: 15700
